According to ChEMBL document CHEMBL1131017, “Synthesis and evaluation of peptidyl Michael acceptors that inactivate human rhinovirus 3C protease and inhibit virus replication” (J Med Chem, 1998):
In brackets after ≈: the same amount, converted by molar mass. Non-standard residues stand in square brackets, D forms with d. Residues, ends and D or L forms follow the SMILES beside them. ξ: configuration not given here. *: point of attachment. X1 = COC(=O)/C=C/[C@H](CCC(N)=O)N*; ξE = NC(CCC(=O)O)C(=O)O; Boc = CC(C)(C)OC(=O)*; OtBu = CC(C)(C)O*

Assays:
[1] = target: T1, Human rhinovirus A protease (Human rhinovirus sp.) (UniProt Q4U254); assay: Percent inhibition of HRV-14 3C protease was measured at a concentration of 1 ug/mL
T1 sequence (whole entry): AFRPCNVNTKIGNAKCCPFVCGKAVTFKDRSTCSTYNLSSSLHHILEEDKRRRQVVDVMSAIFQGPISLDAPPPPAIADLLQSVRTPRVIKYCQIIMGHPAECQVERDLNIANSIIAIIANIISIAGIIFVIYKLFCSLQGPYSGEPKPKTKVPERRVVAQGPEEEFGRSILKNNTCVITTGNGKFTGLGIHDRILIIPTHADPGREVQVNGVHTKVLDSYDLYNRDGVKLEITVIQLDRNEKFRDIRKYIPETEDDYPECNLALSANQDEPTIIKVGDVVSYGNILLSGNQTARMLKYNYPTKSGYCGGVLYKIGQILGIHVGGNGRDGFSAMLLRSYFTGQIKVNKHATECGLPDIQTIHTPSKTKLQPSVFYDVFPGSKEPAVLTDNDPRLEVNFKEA

[2] = test system: HeLa; assay: Antiviral activity measured in cell culture assay, inhibiting plaque formation by 50% at subumolar concentrations.; type: functional, cell-based; details: Homo sapiens
Summary of the method: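 HeLa monolayers (confluent) were infected with HRV-14 at 100 PFU/plate. After 30 min adsorption they were overlaid with maintenance medium containing 0.5% agarose plus compound at various concentrations, then held 48 h at 35 °C. Cells were formalin-fixed and crystal violet-stained. Duplicate plaque counts were converted to percent of control and the IC50 interpolated. Runs were repeated 2–3 times, the highest interpolated IC50 reported, and enviroxime was included as control.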

[3] = target: T1, Human rhinovirus A protease (Human rhinovirus sp.); assay: Percent inhibition of HRV-14 3C protease was measured at a concentration of 100 ug/mL(average of duplicates which agreed within +/- 10%)
[4] = target: T1, Human rhinovirus A protease (Human rhinovirus sp.); assay: Percent inhibition of HRV-14 3C protease was measured at a concentration of 5 ug/mL (average of duplicates which agreed within +/- 10%)

Structure (SMILES)	inhibition [1] [%]	IC50 [2] [µg/mL]	inhibition [3] [%]	inhibition [4] [%]
COC(=O)/C=C/[C@H](CCC(N)=O)NC(=O)[C@H](Cc1ccccc1)NC(=O)[C@H](CC(C)C)NC(=O)[C@H](NC(=O)[C@@H](N)CCC(=O)O)C(C)C	100			
CCOC(=O)/C=C/[C@H](CCC(N)=O)NC(=O)[C@H](Cc1ccccc1)NC(=O)[C@H](CC(C)C)NC(=O)[C@@H](NC(=O)OC(C)(C)C)C(C)C	100	0.41 (≈ 0.621 µM)		
CCOC(=O)/C=C/C(CCC(N)=O)NC(=O)OCc1ccccc1 (stereo not given)		> 10	18	
COC(=O)/C=C/C(CCC(N)=O)NC(=O)OC(C)(C)C (stereo not given)			18	
CCOC(=O)/C=C/C(CCC(N)=O)NC(=O)OC(C)(C)C (stereo not given)		> 10	27	
COC(=O)/C=C/[C@H](CCC(N)=O)NC(=O)[C@H](Cc1ccccc1)NC(=O)[C@H](CC(C)C)NC(=O)[C@@H](NC(=O)OC(C)(C)C)C(C)C	100	0.74 (≈ 1.15 µM)		
COC(=O)/C=C/C(CCC(N)=O)NC(=O)C(Cc1ccccc1)NC(=O)OC(C)(C)C (stereo not given)		> 10	42	
COC(=O)/C=C/C(CCC(N)=O)NC(=O)C(Cc1ccccc1)NC(=O)OCc1ccccc1 (stereo not given)		3.2 (≈ 6.84 µM)		51
CCOC(=O)/C=C/C(CCC(N)=O)NC(=O)C(Cc1ccccc1)NC(=O)OC(C)(C)C (stereo not given)		> 10	39	
COC(=O)/C=C/[C@H](CCC(N)=O)NC(=O)[C@H](Cc1ccccc1)NC(=O)[C@H](CC(C)C)NC(=O)[C@@H](NC(=O)[C@@H](N)CCC(=O)O)C(C)C		> 10		
COC(=O)/C=C/[C@H](CCC(N)=O)NC(=O)[C@H](Cc1ccccc1)NC(=O)[C@H](CC(C)C)NC(=O)[C@@H](NC(=O)C(CCC(=O)OC(C)(C)C)NC(=O)OC(C)(C)C)C(C)C (stereo not given in full) (Boc-[ξE](OtBu)VLF-X1)	100	4.5 (≈ 5.42 µM)		
CC(C)C[C@H](NC(=O)[C@@H](NC(=O)OC(C)(C)C)C(C)C)C(=O)N[C@@H](Cc1ccccc1)C(=O)N[C@H](/C=C/C(=O)O)CCC(N)=O	43	> 10		
COC(=O)/C=C/[C@H](CCC(N)=O)NC(=O)[C@H](Cc1ccccc1)NC(=O)[C@H](CC(C)C)NC(=O)[C@@H](NC(=O)OCc1ccccc1)C(C)C	100	0.93 (≈ 1.37 µM)		
NC(=O)CCC(/C=C/S(=O)(=O)c1ccccc1)NC(=O)C(Cc1ccccc1)NC(=O)OCc1ccccc1 (stereo not given)		> 10	42	
